Measured values published in ChEMBL document CHEMBL3351225, “Design, synthesis, and structure-activity and structure-pharmacokinetic relationship studies of novel [6,6,5] tricyclic fused oxazolidinones leading to the discovery of a potent, selective, and orally bioavailable FXa inhibitor” (J Med Chem, 2014).

What was measured:
Coagulation factor X = Coagulation factor X (Homo sapiens, UniProt P00742); test: Inhibition of human factor 10a using N-Z-D-Arg-Gly-Arg-pNA, S-2765 chromogenic substrate
Coagulation factor X, sequence (P00742 41-179 limits assumed): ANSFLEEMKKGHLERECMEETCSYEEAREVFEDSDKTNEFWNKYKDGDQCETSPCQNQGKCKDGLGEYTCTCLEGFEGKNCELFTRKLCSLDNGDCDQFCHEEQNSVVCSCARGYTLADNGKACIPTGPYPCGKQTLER
Coagulation factor X, sequence (P00742 235-488 limits assumed): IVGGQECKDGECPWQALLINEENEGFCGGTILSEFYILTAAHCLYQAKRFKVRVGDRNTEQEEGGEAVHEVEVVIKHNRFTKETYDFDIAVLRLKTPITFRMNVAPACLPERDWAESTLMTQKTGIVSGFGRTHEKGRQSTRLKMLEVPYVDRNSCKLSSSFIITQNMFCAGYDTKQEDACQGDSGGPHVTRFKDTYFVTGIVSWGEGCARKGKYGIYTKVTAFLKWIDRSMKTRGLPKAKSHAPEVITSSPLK

Prothrombin = Prothrombin (Homo sapiens, UniProt P00734); test: Inhibition of human factor 2a using L-pyro-Glu-Pro-ArgpNA, S-2366 chromogenic substrate
Summary of the method: (§1)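 Human enzyme and inhibitor were premixed and preincubated, then the chromogenic substrate was added. Substrate levels: 300 μM S-2765 (FXa, trypsin); 200 μM S-2366 (FIIa); 2 mM S-2366 (FVIIa, FXIa). pNA release was monitored continuously at 405 nm for 20 min at 37 °C. IC50 was obtained by nonlinear regression.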

Coagulation factor VII = molecular target: T1, Coagulation factor VII (Homo sapiens, UniProt P08709); test: Inhibition of human factor 7a using S-2366 chromogenic substrate; summary of the method: as §1
T1 sequence (P08709 whole entry): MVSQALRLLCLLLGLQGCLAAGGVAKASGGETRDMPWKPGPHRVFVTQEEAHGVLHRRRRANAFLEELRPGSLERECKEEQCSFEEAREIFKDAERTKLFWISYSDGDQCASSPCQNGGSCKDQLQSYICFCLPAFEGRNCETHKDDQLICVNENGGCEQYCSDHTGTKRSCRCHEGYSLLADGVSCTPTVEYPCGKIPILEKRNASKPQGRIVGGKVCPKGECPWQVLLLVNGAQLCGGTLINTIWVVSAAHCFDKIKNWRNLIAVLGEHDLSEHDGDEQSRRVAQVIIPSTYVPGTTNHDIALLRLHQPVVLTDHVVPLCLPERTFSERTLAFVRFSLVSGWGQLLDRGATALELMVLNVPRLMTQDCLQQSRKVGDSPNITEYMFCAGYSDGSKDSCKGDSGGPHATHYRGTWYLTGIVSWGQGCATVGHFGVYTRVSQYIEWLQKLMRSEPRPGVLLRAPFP

Coagulation factor IX = Coagulation factor IX (Homo sapiens, UniProt P00740); test: Inhibition of human factor 9a using CH3SO2-(D)CHG Gly-Arg-pNA, Biophen-CS51 chromogenic substrate
Coagulation factor IX, sequence (P00740 47-191 limits assumed): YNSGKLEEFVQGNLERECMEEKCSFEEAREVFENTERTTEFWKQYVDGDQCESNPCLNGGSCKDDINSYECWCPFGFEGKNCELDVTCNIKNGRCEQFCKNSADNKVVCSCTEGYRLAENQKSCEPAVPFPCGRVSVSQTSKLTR
Coagulation factor IX, sequence (P00740 227-461 limits assumed): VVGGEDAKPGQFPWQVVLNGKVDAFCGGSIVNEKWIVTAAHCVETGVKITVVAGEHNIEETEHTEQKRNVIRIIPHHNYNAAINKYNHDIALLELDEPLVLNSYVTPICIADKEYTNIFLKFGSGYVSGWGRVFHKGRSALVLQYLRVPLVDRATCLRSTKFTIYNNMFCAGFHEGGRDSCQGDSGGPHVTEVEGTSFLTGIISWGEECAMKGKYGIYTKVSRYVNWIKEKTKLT

Trypsin = Trypsin (Homo sapiens, UniProt P07477+P07478+P35030); test: Inhibition of human trypsin using N-Z-D-Arg-Gly-Arg-pNA, S-2765 chromogenic substrate; format: protein assay; summary of the method: as §1
Coagulation factor XI = Coagulation factor XI (Homo sapiens, UniProt P03951); test: Inhibition of human factor 11a using S-2366 chromogenic substrate; summary of the method: as §1
Coagulation factor XI, sequence (P03951 19-387 limits assumed): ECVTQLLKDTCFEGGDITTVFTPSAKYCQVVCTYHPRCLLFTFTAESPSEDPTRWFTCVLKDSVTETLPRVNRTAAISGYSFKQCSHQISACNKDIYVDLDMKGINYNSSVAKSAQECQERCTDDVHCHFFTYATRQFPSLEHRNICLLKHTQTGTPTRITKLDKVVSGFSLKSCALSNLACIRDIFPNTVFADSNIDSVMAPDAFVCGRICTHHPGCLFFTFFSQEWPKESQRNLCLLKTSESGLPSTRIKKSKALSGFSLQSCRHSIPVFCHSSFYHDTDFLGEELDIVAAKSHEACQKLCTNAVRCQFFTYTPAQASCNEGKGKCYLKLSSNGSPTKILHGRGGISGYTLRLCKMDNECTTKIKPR
Coagulation factor XI, sequence (P03951 388-625 limits assumed): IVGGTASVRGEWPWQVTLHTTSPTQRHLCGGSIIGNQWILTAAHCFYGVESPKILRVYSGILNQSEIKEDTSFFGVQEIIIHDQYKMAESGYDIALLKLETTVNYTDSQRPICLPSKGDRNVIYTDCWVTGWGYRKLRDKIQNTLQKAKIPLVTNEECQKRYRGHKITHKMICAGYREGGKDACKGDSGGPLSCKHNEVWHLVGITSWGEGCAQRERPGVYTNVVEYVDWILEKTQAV

Plasma [1] = test: Anticoagulant activity in citrated rabbit plasma assessed as drug concentration required to double plasma clotting time preincubated for 10 mins at 37 degC by coagulometry; format: functional, Oryctolagus cuniculus
Summary of the method: (§2)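 Test compound or DMSO added to citrated rabbit plasma (3.8% sodium citrate, 10:90 v/v) and preincubated 10 min at 37 °C. PT and aPTT clotting times measured on a coagulometer with commercial kits. Activity expressed as the concentration needed to double plasma clotting time (CT2, μM).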

Plasma [2] = test: Anticoagulant activity in citrated rabbit plasma assessed as activated partial thromboplastin time preincubated for 10 mins at 37 degC by coagulometry; format: functional, Oryctolagus cuniculus; summary of the method: as §2
[3] = Cmax in Sprague-Dawley rat at 10 mg/kg, po; format: ADME, organism-based; set-up: dose 10 mg/kg, route oral; conditions: in vivo
Summary of the method: (§3)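 Male Sprague-Dawley rats, 200−220 g, four per group. Vehicle was 5% DMSO + 5% Tween-80 in 90% saline. The reference drug was given in 10% DMSO + 10% Tween-80 + 80% PEG400 (40% solution in saline). Serial retrobulbar vein samples were quantified by LC-MS. Parameters came from noncompartmental analysis of mean plasma concentrations.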

[4] = Tmax in Sprague-Dawley rat at 10 mg/kg, po; format: ADME, organism-based; set-up: dose 10 mg/kg, route oral; conditions: in vivo; summary of the method: as §3
[5] = Elimination half life in Sprague-Dawley rat at 10 mg/kg, po; format: ADME, organism-based; set-up: dose 10 mg/kg, route oral; conditions: in vivo, read-out: beta t1/2 (converted); summary of the method: as §3
[6] = Elimination half life in Sprague-Dawley rat at 3 mg/kg, iv; format: ADME, organism-based; set-up: dose 3 mg/kg, route intravenous; conditions: in vivo, read-out: beta t1/2 (converted); summary of the method: as §3
[7] = AUC (0 to infinity) in Sprague-Dawley rat at 10 mg/kg, po; format: ADME, organism-based; set-up: time infinity, dose 10 mg/kg, route oral; conditions: plasma; summary of the method: as §3
[8] = AUC (0 to infinity) in Sprague-Dawley rat at 3 mg/kg, iv; format: ADME, organism-based; set-up: time infinity, dose 3 mg/kg, route intravenous; conditions: plasma; summary of the method: as §3
[9] = Plasma clearance in Sprague-Dawley rat at 3 mg/kg, iv; format: ADME, organism-based; set-up: dose 3 mg/kg, route intravenous; summary of the method: as §3
[10] = Volume of distribution at steady state in Sprague-Dawley rat at 3 mg/kg, iv; format: ADME, organism-based; set-up: dose 3 mg/kg, route intravenous; conditions: in vivo, read-out: Vdss; summary of the method: as §3
[11] = Oral bioavailability in Sprague-Dawley rat at 10 mg/kg; format: ADME, organism-based; conditions: in vivo; summary of the method: as §3

SMILES: O=C(NC[C@@H]1OC(=O)N2c3ccc(N4CCOCC4=O)cc3OC[C@@H]12)c1cc2ccc(Cl)cc2s1
- IC50 (Coagulation factor X): 1750 nM

SMILES: O=C(NC[C@@H]1OC(=O)N2c3ccc(N4CCOCC4=O)cc3OC[C@@H]12)c1cc2cc(Cl)ccc2s1
- IC50 (Coagulation factor X): 25900 nM

SMILES: O=C(NC[C@@H]1OC(=O)N2c3ccc(N4CCOCC4=O)cc3OC[C@@H]12)c1cc2c(Cl)cccc2s1
- IC50 (Coagulation factor X): > 100000 nM

SMILES: O=C(NC[C@@H]1OC(=O)N2c3ccc(N4CCOCC4=O)cc3OC[C@@H]12)c1sc2cc(Cl)ccc2c1Cl
- IC50 (Coagulation factor X): > 100000 nM

SMILES: O=C(CSCCCl)NC[C@@H]1OC(=O)N2c3ccc(N4CCOCC4=O)cc3OC[C@@H]12
- IC50 (Coagulation factor X): > 100000 nM

SMILES: O=C(NC[C@@H]1OC(=O)N2c3ccc(N4CCOCC4=O)cc3OC[C@@H]12)C(Cl)Cl
- IC50 (Coagulation factor X): 52700 nM

SMILES: O=C(NC[C@@H]1OC(=O)N2c3ccc(N4CCOCC4=O)cc3OC[C@@H]12)Nc1ccc(Cl)s1
- IC50 (Coagulation factor X): 88.5 nM

SMILES: O=C(NC[C@@H]1OC(=O)N2c3ccc(N4CCOCC4=O)cc3OC[C@@H]12)Nc1ccc(Cl)cc1
- IC50 (Coagulation factor X): 32.1 nM

SMILES: O=C(NC[C@@H]1OC(=O)N2c3ccc(N4CCOCC4=O)cc3OC[C@@H]12)C(=O)Nc1ccc(Cl)s1
- IC50 (Coagulation factor X): 560 nM

SMILES: O=C(NC[C@@H]1OC(=O)N2c3ccc(N4CCOCC4=O)cc3OC[C@@H]12)C(=O)Nc1ccc(Cl)cn1
- IC50 (Coagulation factor X): 1210 nM

SMILES: O=C(NC[C@@H]1OC(=O)N2c3ccc(N4CCOCC4=O)cc3OC[C@@H]12)C(=O)Nc1ccc(Cl)cc1
- IC50 (Coagulation factor X): 310 nM

SMILES: O=C(Nc1ccc(Cl)s1)[C@@H]1OC(=O)N2c3ccc(N4CCOCC4=O)cc3OC[C@@H]12
- IC50 (Coagulation factor X): > 100000 nM

SMILES: O=C(Nc1ccc(Cl)cn1)[C@@H]1OC(=O)N2c3ccc(N4CCOCC4=O)cc3OC[C@@H]12
- IC50 (Coagulation factor X): > 100000 nM

SMILES: O=C(NC[C@@H]1OC(=O)N2c3ccc(N4CCOCC4=O)cc3SC[C@@H]12)c1ccc(Cl)s1
- IC50 (Prothrombin): > 100000 nM
- IC50 (Coagulation factor X): 2.51 nM
- IC50 (Coagulation factor VII): > 100000 nM
- IC50 (Coagulation factor IX): > 100000 nM
- IC50 (Trypsin): > 100000 nM
- IC50 (Coagulation factor XI): > 100000 nM
- Activity (Plasma [1]): 0.58 µM
- 2aPTT (Plasma [2]): 0.33 µM
- Cmax [3]: 167 ng/mL
- Tmax [4]: 4 h
- half-life [5]: 3.15 h
- half-life [6]: 0.89 h
- AUC(0-inf) [7]: 1480 ng·h/mL
- AUC(0-inf) [8]: 5700 ng·h/mL
- clearance [9]: 8.82 mL/min/kg
- Vd [10]: 0.574 L/kg
- bioavailability [11]: 7.4%

SMILES: O=C(NC[C@@H]1OC(=O)N2c3ccc(N4CCCCC4=O)cc3SC[C@@H]12)c1ccc(Cl)s1
- IC50 (Coagulation factor X): 4.89 nM
- Activity (Plasma [1]): 0.64 µM
- 2aPTT (Plasma [2]): 0.62 µM

SMILES: O=C(NC[C@@H]1OC(=O)N2c3ccc(N4CCOCC4=O)cc3SC[C@@H]12)c1ccc(Cl)cc1
- IC50 (Coagulation factor X): 45.2 nM

SMILES: O=C(NC[C@@H]1OC(=O)N2c3ccc(N4CCOCC4=O)cc3[S+]([O-])C[C@@H]12)c1ccc(Cl)s1 (stereo partly drawn)
- IC50 (Coagulation factor X): 64 nM

SMILES: O=C(NC[C@@H]1OC(=O)N2c3ccc(N4CCOCC4=O)cc3S(=O)(=O)C[C@@H]12)c1ccc(Cl)s1
- IC50 (Coagulation factor X): 17.4 nM
- Activity (Plasma [1]): 0.47 µM
- 2aPTT (Plasma [2]): 0.76 µM
- Cmax [3]: 917 ng/mL
- Tmax [4]: 0.38 h
- half-life [5]: 2.14 h
- half-life [6]: 0.54 h
- AUC(0-inf) [7]: 1540 ng·h/mL
- AUC(0-inf) [8]: 6120 ng·h/mL
- clearance [9]: 8.22 mL/min/kg
- Vd [10]: 0.154 L/kg
- bioavailability [11]: 7.3%

SMILES: O=C(NC[C@@H]1OC(=O)N2c3ccc(N4CCCCC4=O)cc3S(=O)(=O)C[C@@H]12)c1ccc(Cl)s1
- IC50 (Coagulation factor X): 50.5 nM

SMILES: CS(=O)(=O)c1ccccc1-c1ccc2c(c1)SC[C@H]1[C@H](CNC(=O)c3ccc(Cl)s3)OC(=O)N21
- IC50 (Coagulation factor X): 20.9 nM

SMILES: CS(=O)(=O)c1ccccc1-c1ccc2c(c1)SC[C@H]1[C@H](CNC(=O)c3ccc(Cl)cc3)OC(=O)N21
- IC50 (Coagulation factor X): 1610 nM

SMILES: O=C(NC[C@@H]1OC(=O)N2c3ccc(N4CCCCC4=O)cc3CC[C@@H]12)c1ccc(Cl)s1
- IC50 (Coagulation factor X): 6.59 nM

SMILES: CC(C)(C)OC(=O)N1C[C@H]2[C@H](CNC(=O)c3ccc(Cl)s3)OC(=O)N2c2ccc(N3CCCCC3=O)cc21
- IC50 (Coagulation factor X): 8180 nM

SMILES: O=C(NC[C@@H]1OC(=O)N2c3ccc(N4CCCCC4=O)cc3NC[C@@H]12)c1ccc(Cl)s1
- IC50 (Coagulation factor X): 15.2 nM
